Measurements from ChEMBL document CHEMBL1629415, “Biological evaluation of donor-acceptor aminonaphthoquinones as antitumor agents” (Eur J Med Chem, 2010).
Values after ≈ are worked out from the molar mass of the structure shown. Active and inactive are the calls of the source. The calls are words filed in the database; no cut-off is given here.

Legend:
[1] = system: MCF7; assay: Cytotoxicity against human MCF7 cells after 48 hrs by MTT assay; type: functional, cell-based; settings: MCF7, 48 h
How it was run: (§1)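 T24, DU145 and MCF7 grown in high-glucose DMEM with 10% fetal calf serum and penicillin/streptomycin. BALB/3T3 mouse fibroblasts grown in the same medium with 10% newborn calf serum. Cells seeded at 10 000/well for 24 h, then exposed 48 h at 37 C. MTT 0.5 mg/mL for 2 h, formazan dissolved in DMSO, read at 550 nm. EC50 is the concentration that lowers MTT reduction by 50% versus untreated control.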

[2] = system: T-24; assay: Cytotoxicity against human T24 cells after 48 hrs by MTT assay; type: functional, cell-based; settings: T-24, 48 h; how it was run: as §1
[3] = system: DU-145; assay: Cytotoxicity against human DU145 cells after 48 hrs by MTT assay; type: functional, cell-based; settings: DU-145, 48 h; how it was run: as §1
[4] = system: BALB/3T3; assay: Cytotoxicity against mouse BALB/3T3 cells after 48 hrs by MTT assay; type: cell-based; settings: BALB/3T3, 48 h; how it was run: as §1
[5] = Lipophilicity, log P of the compound; type: physicochemical; settings: octanol/water
[6] = system: T-24; assay: Anticancer activity against human T24 cells assessed as inhibition of cell proliferation at 10 ug/ml after 10 days using crystal violet staining by clonogenic assay; type: functional
How it was run: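 T24 cells (500) seeded at single-cell density and left to adhere overnight. Compound exposure 24 h, then washed with warm PBS and regrown 10 days in fresh medium. Colonies stained with crystal violet to score clonogenic survival.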

[7] = system: T-24; assay: Anticancer activity against human T24 cells assessed as decreased in intracellular ATP level at 100 ug/ml after 6 hrs by ATPlite assay; type: functional, cell-based
How it was run: (§2)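 T24 cells in high-glucose DMEM with 10% FCS were exposed 6 h at 37 C to compound over a 1–100 range, alongside untreated controls. Intracellular ATP was measured by ATPlite luminescence kit. Groups were compared by one-way ANOVA with Bonferroni test.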

[8] = system: T-24; assay: Induction of apoptosis in human T24 cells assessed as increase of caspase-3-mediated DEVDase activity at 1 ug/ml after 6 hrs; type: functional
How it was run: (§3)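 T24 cells exposed 6 or 24 h at 37 C, washed twice in PBS, lysed and centrifuged. Supernatant incubated with DEVD-AFC substrate, cleavage followed kinetically at room temperature (ex 380 nm, em 500 nm). Activity given as U/mg protein, protein by Lowry method with BSA standard.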

[9] = system: T-24; assay: Induction of apoptosis in human T24 cells assessed as increase of caspase-3-mediated DEVDase activity at 10 ug/ml after 6 hrs; type: functional; how it was run: as §3
[10] = system: T-24; assay: Induction of apoptosis in human T24 cells assessed as increase of caspase-3-mediated DEVDase activity at 100 ug/ml after 6 hrs; type: functional; how it was run: as §3
[11] = system: T-24; assay: Induction of apoptosis in human T24 cells assessed as increase of caspase-3-mediated DEVDase activity at 1 ug/ml after 24 hrs; type: functional; how it was run: as §3
[12] = system: T-24; assay: Induction of apoptosis in human T24 cells assessed as increase of caspase-3-mediated DEVDase activity at 10 ug/ml after 24 hrs; type: functional; how it was run: as §3
[13] = system: T-24; assay: Induction of apoptosis in human T24 cells assessed as increase of caspase-3-mediated DEVDase activity at 100 ug/ml after 24 hrs; type: functional; how it was run: as §3
[14] = system: T-24; assay: Anticancer activity against human T24 cells assessed as decreased in intracellular ATP level after 6 hrs by ATPlite assay; type: functional, cell-based; how it was run: as §2
[15] = system: T-24; assay: Induction of apoptosis in human T24 cells assessed as increase of caspase-3-mediated DEVDase activity at 5 ug/ml after 4 hrs; type: functional; settings: in the assay text read “5 uM” for “5 ug/ml”
How it was run: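 Positive-control arm: T24 cells exposed to sanguinarine for 4 h. Lysate supernatant then assayed for DEVD-AFC cleavage kinetically at room temperature (ex 380/em 500 nm), expressed as U/mg protein.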

Row | SMILES | logP ([5]; read-out: logP) | logP [5] | EC50 [1] | EC50 [2] | EC50 [3] | EC50 [4] | Activity [6] | Activity [7] | Activity [8] | Activity [9] | Activity [10] | Activity [11] | Activity [12] | Activity [13] | Activity [14] | inhibition at 10 µg/mL ([6]; T-24, 240 h) | Activity [15]
1 | O=C1C=C(Nc2ccc(O)cc2)C(=O)c2ccccc21 | 1.16 |  | 0.8 µg/mL (≈ 3.02 µM) | 2.3 µg/mL (≈ 8.67 µM) | 0.9 µg/mL (≈ 3.39 µM) | 6 µg/mL (≈ 22.6 µM) | Active | Active | 6 U/mg | 2.7 U/mg | 3 U/mg | 5.1 U/mg | 4.9 U/mg | 4 U/mg | Dose-dependent effect |  | 
2 | O=C1C(Cl)=C(Nc2ccc(O)cc2)C(=O)c2ccccc21 | 1.2 |  | 2.8 µg/mL (≈ 9.34 µM) | 0.6 µg/mL (≈ 2 µM) | 1.9 µg/mL (≈ 6.34 µM) | 0.6 µg/mL (≈ 2 µM) |  |  |  |  |  |  |  |  |  |  | 
3 | COc1ccc(OC)c(NC2=CC(=O)c3ccccc3C2=O)c1 | 1.3 |  | 1.2 µg/mL (≈ 3.88 µM) | 10.9 µg/mL (≈ 35.2 µM) | 35.2 µg/mL (≈ 114 µM) | 11.5 µg/mL (≈ 37.2 µM) |  |  |  |  |  |  |  |  |  |  | 
4 | COc1ccc(NC2=C(Cl)C(=O)c3ccccc3C2=O)cc1 | 1.46 |  | > 1000 µg/mL | 438 µg/mL (≈ 1390 µM) | > 1000 µg/mL | 13.7 µg/mL (≈ 43.7 µM) |  |  |  |  |  |  |  |  |  |  | 
5 | COc1ccc(OC)c(NC2=C(Cl)C(=O)c3ccccc3C2=O)c1 | 1.34 |  | 4.6 µg/mL (≈ 13.4 µM) | 2.4 µg/mL (≈ 6.98 µM) | 6 µg/mL (≈ 17.5 µM) | 0.7 µg/mL (≈ 2.04 µM) |  |  |  |  |  |  |  |  |  |  | 
6 | COc1ccc(NC2=CC(=O)c3ccccc3C2=O)cc1 | 1.43 |  | 3.7 µg/mL (≈ 13.2 µM) | 8.1 µg/mL (≈ 29 µM) | 7.6 µg/mL (≈ 27.2 µM) | 35.7 µg/mL (≈ 128 µM) |  | Active | 5.9 U/mg | 5 U/mg | 3.4 U/mg | 5 U/mg | 4.5 U/mg | 3.4 U/mg | Dose-dependent effect | 75% | 
7 | C[n+]1cc2c3c(ccc2c2ccc4cc5c(cc4c21)OCO5)OCO3 [SANGUINARIUM] |  |  |  |  |  |  |  |  |  |  |  |  |  |  |  |  | 639.2 U/mg

Further lines, with some results ahead:

Row | logP ([5]; read-out: logP) | logP [5] | SMILES | EC50 [1] | EC50 [2] | EC50 [3] | EC50 [4] | Activity [6] | Activity [7] | Activity [8] | Activity [9] | Activity [10] | Activity [11] | Activity [12] | Activity [13] | Activity [14] | inhibition at 10 µg/mL ([6]; T-24, 240 h) | Activity [15]
8 | 2.08 |  | Cc1ccccc1NC1=C(Cl)C(=O)c2ccccc2C1=O | 4.9 µg/mL (≈ 16.5 µM) | 9.3 µg/mL (≈ 31.2 µM) | 25.8 µg/mL (≈ 86.7 µM) | 3.2 µg/mL (≈ 10.7 µM) |  |  |  |  |  |  |  |  |  |  | 
9 | 2.34 |  | CN(C1=CC(=O)c2ccccc2C1=O)c1ccccc1 | 7.8 µg/mL (≈ 29.6 µM) | 8.4 µg/mL (≈ 31.9 µM) | 20.9 µg/mL (≈ 79.4 µM) | 43.3 µg/mL (≈ 164 µM) |  |  |  |  |  |  |  |  |  |  | 
10 | 2.04 |  | Cc1ccccc1NC1=CC(=O)c2ccccc2C1=O | 0.8 µg/mL (≈ 3.04 µM) | 7.7 µg/mL (≈ 29.2 µM) | 7.7 µg/mL (≈ 29.2 µM) | 6.2 µg/mL (≈ 23.5 µM) |  |  |  |  |  |  |  |  |  |  | 
11 |  | 1.59 | O=C1C(Cl)=C(Nc2ccccc2)C(=O)c2ccccc21 | 6.3 µg/mL (≈ 22.2 µM) | 14.8 µg/mL (≈ 52.2 µM) | 66.8 µg/mL (≈ 235 µM) | 9.1 µg/mL (≈ 32.1 µM) |  |  |  |  |  |  |  |  |  |  | 
12 | 2.38 |  | CN(C1=C(Cl)C(=O)c2ccccc2C1=O)c1ccccc1 | 1.2 µg/mL (≈ 4.03 µM) | 6 µg/mL (≈ 20.2 µM) | 6.7 µg/mL (≈ 22.5 µM) | 0.8 µg/mL (≈ 2.69 µM) |  |  |  |  |  |  |  |  |  |  | 
13 | 1.55 |  | O=C1C=C(Nc2ccccc2)C(=O)c2ccccc21 | 2.6 µg/mL (≈ 10.4 µM) | 1.2 µg/mL (≈ 4.81 µM) | 4 µg/mL (≈ 16 µM) | 0.2 µg/mL (≈ 0.802 µM) |  |  |  |  |  |  |  |  |  |  | 
